Test results taken from ChEMBL document CHEMBL1828552, “Synthesis and studies of novel 2-(4-cyano-3-trifluoromethylphenyl amino)-4-(quinoline-4-yloxy)-6-(piperazinyl/piperidinyl)-s-triazines as potential antimicrobial, antimycobacterial and anticancer agents” (2011).
Converted amounts (≈) assume the structure as drawn.

What was measured:
Salmonella typhi [1] = test: Antibacterial activity against 10^5 CFU/mL Salmonella typhi MTCC 733 after 24 hrs by agar streak dilution method; type: functional, Salmonella enterica subsp. enterica serovar Typhi; conditions: Salmonella enterica, MTCC 733, 24 h
Aspergillus clavatus [2] = test: Antifungal activity against 10^5 CFU/mL Aspergillus clavatus MTCC 1323 after 48 hrs by disc diffusion technique; type: functional
Bacillus cereus [3] = test: Antibacterial activity against 10^5 CFU/mL Bacillus cereus MTCC 619 after 24 hrs by agar streak dilution method; type: functional; conditions: MTCC 619, 24 h
Procedure, shortened: (§1)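 Agar streak dilution. Stock 100 µg/mL in DMSO; graded amounts were mixed into molten nutrient agar and poured at 4–5 mm depth. Plates carried serial dilutions over […]. About 10⁵ CFU/mL of each bacterium was applied, and plates were incubated at 37 ± 1 °C for 24 h. MIC was read from the dilution series.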

Aspergillus fumigatus [4] = test: Antifungal activity against 10^5 CFU/mL Aspergillus fumigatus MTCC 343 after 48 hrs by agar streak dilution method; type: functional; conditions: MTCC 343, 48 h
Procedure, shortened: (§2)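 Agar streak dilution for fungi. Stock 100 µg/mL in DMSO; graded amounts were mixed into molten Sabouraud dextrose agar and poured at 4–5 mm depth. Serial dilutions ran over […]. About 10⁵ CFU/mL inoculum was applied, with incubation at 37 ± 1 °C for 48 h. MIC was read from the dilution series.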

Shigella flexneri [5] = test: Antibacterial activity against 10^5 CFU/mL Shigella flexneri MTCC 1457 after 24 hrs by agar streak dilution method; type: functional; conditions: MTCC 1457, 24 h; procedure, shortened: as §1
Aspergillus fumigatus [6] = test: Antifungal activity against 10^5 CFU/mL Aspergillus fumigatus MTCC 343 after 48 hrs by disc diffusion technique; type: functional
Pseudomonas aeruginosa [7] = test: Antibacterial activity against 10^5 CFU/mL Pseudomonas aeruginosa MTCC 741 after 24 hrs by agar streak dilution method; type: functional; conditions: MTCC 741, 24 h; procedure, shortened: as §1
Aspergillus niger [8] = test: Antifungal activity against 10^5 CFU/mL Aspergillus niger MTCC 282 after 48 hrs by disc diffusion technique; type: functional
Pseudomonas aeruginosa [9] = test: Antibacterial activity against 10^5 CFU/mL Pseudomonas aeruginosa MTCC 741 after 24 hrs by disc diffusion technique; type: functional
Procedure, shortened: (§3)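 Disc diffusion on Mueller–Hinton agar poured 5 mm deep. The surface was swabbed with a 10⁵ CFU/mL […] suspension. Filter-paper discs 6.25 mm in diameter were soaked in compound in DMSO and placed on the agar. Plates were incubated 24 h at 37 ± 1 °C, and the inhibition zone was measured in mm. A DMSO disc served as blank.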

Proteus vulgaris [10] = test: Antibacterial activity against 10^5 CFU/mL Proteus vulgaris MTCC 1771 after 24 hrs by agar streak dilution method; type: functional; conditions: MTCC 1771, 24 h; procedure, shortened: as §1
Klebsiella pneumoniae [11] = test: Antibacterial activity against 10^5 CFU/mL Klebsiella pneumoniae MTCC 109 after 24 hrs by agar streak dilution method; type: functional; conditions: MTCC 109, 24 h; procedure, shortened: as §1
Escherichia coli [12] = test: Antibacterial activity against 10^5 CFU/mL Escherichia coli MTCC 739 after 24 hrs by disc diffusion technique; type: functional; procedure, shortened: as §3
Staphylococcus aureus [13] = test: Antibacterial activity against 10^5 CFU/mL Staphylococcus aureus MTCC 96 after 24 hrs by agar streak dilution method; type: functional; conditions: MTCC 96, 24 h; procedure, shortened: as §1
Candida albicans [14] = test: Antifungal activity against 10^5 CFU/mL Candida albicans MTCC 183 after 48 hrs by agar streak dilution method; type: functional; conditions: MTCC 183, 48 h; procedure, shortened: as §2
Aspergillus niger [15] = test: Antifungal activity against 10^5 CFU/mL Aspergillus niger MTCC 282 after 48 hrs by agar streak dilution method; type: functional; conditions: MTCC 282, 48 h; procedure, shortened: as §2
Aspergillus clavatus [16] = test: Antifungal activity against 10^5 CFU/mL Aspergillus clavatus MTCC 1323 after 48 hrs by agar streak dilution method; type: functional; conditions: MTCC 1323, 48 h; procedure, shortened: as §2
DU-145 = test: Cytotoxicity against […] human DU145 cells after 48 hrs by SRB assay; type: functional; conditions: DU-145, 48 h
Procedure, shortened: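 SRB assay in DU-145 cells grown in RPMI 1640 with 10% FBS and 2 mM L-glutamine. Cells were plated and held 24 h before addition of four 10-fold concentrations. After 48 h, cells were TCA-fixed, stained with 0.4% SRB and read at 540 nm. GI50, TGI and LC50 were derived against time-zero and control wells; each value is the mean of three experiments.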

Salmonella typhi [17] = test: Antibacterial activity against 10^5 CFU/mL Salmonella typhi MTCC 733 after 24 hrs by disc diffusion technique; type: functional, Salmonella enterica subsp. enterica serovar Typhi
Procedure, shortened: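 Disc diffusion. Mueller-Hinton agar autoclaved 120 °C 30 min, poured 5 mm deep. Surface swabbed with 10⁵ CFU/mL suspension […]. 6.25 mm filter-paper discs soaked in compound in DMSO; DMSO-only disc as blank. Incubated 37 ± 1 °C, 24 h for bacteria or 48 h for fungi. Ciprofloxacin and ketoconazole discs as reference drugs. Inhibition zone measured in mm.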

Shigella flexneri [18] = test: Antibacterial activity against 10^5 CFU/mL Shigella flexneri MTCC 1457 after 24 hrs by disc diffusion technique; type: functional; procedure, shortened: as §3
Candida albicans [19] = test: Antifungal activity against 10^5 CFU/mL Candida albicans MTCC 183 after 48 hrs by disc diffusion technique; type: functional
Escherichia coli [20] = test: Antibacterial activity against 10^5 CFU/mL Escherichia coli MTCC 739 after 24 hrs by agar streak dilution method; type: functional; conditions: MTCC 739, 24 h; procedure, shortened: as §1
Bacillus cereus [21] = test: Antibacterial activity against 10^5 CFU/mL Bacillus cereus MTCC 619 after 24 hrs by disc diffusion technique; type: functional; procedure, shortened: as §3
Klebsiella pneumoniae [22] = test: Antibacterial activity against 10^5 CFU/mL Klebsiella pneumoniae MTCC 109 after 24 hrs by disc diffusion technique; type: functional; procedure, shortened: as §3
Proteus vulgaris [23] = test: Antibacterial activity against 10^5 CFU/mL Proteus vulgaris MTCC 1771 after 24 hrs by disc diffusion technique; type: functional; procedure, shortened: as §3
Staphylococcus aureus [24] = test: Antibacterial activity against 10^5 CFU/mL Staphylococcus aureus MTCC 96 after 24 hrs by disc diffusion technique; type: functional; procedure, shortened: as §3

Row | SMILES | MIC (Salmonella typhi [1]) | inhibition zone (IZ) (Aspergillus clavatus [2]) | MIC (Bacillus cereus [3]) | MIC (Aspergillus fumigatus [4]) | MIC (Shigella flexneri [5]) | inhibition zone (IZ) (Aspergillus fumigatus [6]) | MIC (Pseudomonas aeruginosa [7]) | inhibition zone (IZ) (Aspergillus niger [8]) | inhibition zone (IZ) (Pseudomonas aeruginosa [9]) | MIC (Proteus vulgaris [10]) | MIC (Klebsiella pneumoniae [11]) | inhibition zone (IZ) (Escherichia coli [12]) | MIC (Staphylococcus aureus [13]) | MIC (Candida albicans [14]) | MIC (Aspergillus niger [15]) | MIC (Aspergillus clavatus [16]) | GI50 (DU-145) | LC50 (concentration giving 50% net cell kill relative to time zero) (DU-145) | TGI (DU-145) | inhibition zone (IZ) (Salmonella typhi [17]) | other results
1 | CC(=O)N1CCN(c2nc(Nc3ccc(C#N)c(C(F)(F)F)c3)nc(Oc3ccnc4ccccc34)n2)CC1 | 100 µg/mL (≈ 187 µM) | 27 mm | 12.5 µg/mL (≈ 23.4 µM) | 100 µg/mL (≈ 187 µM) | 25 µg/mL (≈ 46.8 µM) | 21 mm | 12.5 µg/mL (≈ 23.4 µM) | 21 mm | 24 mm | 6.25 µg/mL (≈ 11.7 µM) | 50 µg/mL (≈ 93.5 µM) | 24 mm | 12.5 µg/mL (≈ 23.4 µM) | 100 µg/mL (≈ 187 µM) | 100 µg/mL (≈ 187 µM) | 12.5 µg/mL (≈ 23.4 µM) | 75.1 µM | > 100 µM | > 100 µM | 23 mm | inhibition zone (IZ) (Shigella flexneri [18]): 23 mm; inhibition zone (IZ) (Candida albicans [19]): 17 mm; MIC (Escherichia coli [20]): 12.5 µg/mL (≈ 23.4 µM); inhibition zone (IZ) (Bacillus cereus [21]): 24 mm; inhibition zone (IZ) (Klebsiella pneumoniae [22]): 23 mm; inhibition zone (IZ) (Proteus vulgaris [23]): 27 mm; inhibition zone (IZ) (Staphylococcus aureus [24]): 26 mm
2 | CC(C)N1CCN(c2nc(Nc3ccc(C#N)c(C(F)(F)F)c3)nc(Oc3ccnc4ccccc34)n2)CC1 | 100 µg/mL (≈ 187 µM) | 17 mm | 50 µg/mL (≈ 93.5 µM) | 100 µg/mL (≈ 187 µM) | 50 µg/mL (≈ 93.5 µM) | 17 mm | 25 µg/mL (≈ 46.8 µM) | <10 mm | 22 mm | 100 µg/mL (≈ 187 µM) | 100 µg/mL (≈ 187 µM) | 22 mm | 50 µg/mL (≈ 93.5 µM) | 100 µg/mL (≈ 187 µM) | 100 µg/mL (≈ 187 µM) | 100 µg/mL (≈ 187 µM) | > 100 µM | > 100 µM | > 100 µM | 21 mm | inhibition zone (IZ) (Shigella flexneri [18]): 21 mm; inhibition zone (IZ) (Candida albicans [19]): 18 mm; MIC (Escherichia coli [20]): 50 µg/mL (≈ 93.5 µM); inhibition zone (IZ) (Bacillus cereus [21]): 22 mm; inhibition zone (IZ) (Klebsiella pneumoniae [22]): 21 mm; inhibition zone (IZ) (Proteus vulgaris [23]): 21 mm; inhibition zone (IZ) (Staphylococcus aureus [24]): 23 mm
3 | N#Cc1ccc(Nc2nc(Oc3ccnc4ccccc34)nc(N3CCN(c4ccccn4)CC3)n2)cc1C(F)(F)F | 100 µg/mL (≈ 176 µM) | <10 mm | 100 µg/mL (≈ 176 µM) | 100 µg/mL (≈ 176 µM) | 100 µg/mL (≈ 176 µM) | 12 mm | 100 µg/mL (≈ 176 µM) | <10 mm | 16 mm | 100 µg/mL (≈ 176 µM) | 100 µg/mL (≈ 176 µM) | 19 mm | 100 µg/mL (≈ 176 µM) | 100 µg/mL (≈ 176 µM) | 100 µg/mL (≈ 176 µM) | 100 µg/mL (≈ 176 µM) | 85.9 µM | > 100 µM | > 100 µM | 15 mm | inhibition zone (IZ) (Shigella flexneri [18]): 16 mm; inhibition zone (IZ) (Candida albicans [19]): 13 mm; MIC (Escherichia coli [20]): 100 µg/mL (≈ 176 µM); inhibition zone (IZ) (Bacillus cereus [21]): 19 mm; inhibition zone (IZ) (Klebsiella pneumoniae [22]): 17 mm; inhibition zone (IZ) (Proteus vulgaris [23]): 16 mm; inhibition zone (IZ) (Staphylococcus aureus [24]): 21 mm
